Data from ChEMBL document CHEMBL3856239, “Synthesis and Antiobesity Properties of 6-(4-Chlorophenyl)-3-(4-((3,3-difluoro-1-hydroxycyclobutyl)methoxy)-3-methoxyphenyl)thieno[3,2-d]pyrimidin-4(3H)-one (BMS-814580): A Highly Efficacious Melanin Concentrating Hormone Receptor 1 (MCHR1) Inhibitor” (J Med Chem, 2016).

Columns and labels:
[1] = Solubility of the compound in phosphate buffer at pH 6.4; assay type: physicochemical
In short: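 Solubility of parent compounds and prodrugs measured in 50 mM phosphate buffer, pH 6.4.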

[2] = Displacement of [Phe13,125I]Tyr19]-MCH from human MCHR1 E4Q/A5T double mutant expressed in HEK293 cells by TopCount scintillation counting method; assay type: cell-based
[3] = Plasma concentration in Sprague-Dawley rat assessed as parent compound level at 10 mg/kg, po measured after 8 hrs; assay type: ADME, organism-based
In short: (§1)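 SD rats given 10 mg/kg orally as parent or glycine prodrug (prodrug dose adjusted to parent), in 0.5% Methocel/0.1% Tween 80/99.4% water. Plasma and brain levels of parent measured 8 h post dose, n = 2; 0–8 h plasma AUC also determined.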

[4] = AUC in Sprague-Dawley rat assessed as parent compound level at 10 mg/kg, po measured after 8 hrs; assay type: ADME, organism-based; parameters: dose 10 mg/kg, time < 8 hr, route oral; settings: in vivo
[5] = Plasma concentration in Sprague-Dawley rat assessed as 6-(4-chlorophenyl)-3-(4-((3-hydroxyoxetan-3-yl)methoxy)-3-methoxyphenyl)thieno[3,2-d]pyrimidin-4(3H)-one level measured on day 4 post 20 hrs of last dosage
In short: (§2)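 SD rats dosed orally once daily for 4 days at 3, 10 and 30 mg/kg, as glycine prodrug in 0.5% Methocel/0.1% Tween 80 vehicle. Parent plasma and brain levels taken on day 4 at 20 h; n = 8. Biliary lesions examined.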

[6] = Drug level in Sprague-Dawley rat brain assessed as 6-(4-chlorophenyl)-3-(4-((3-hydroxyoxetan-3-yl)methoxy)-3-methoxyphenyl)thieno[3,2-d]pyrimidin-4(3H)-one level measured on day 4 post 20 hrs of last dosage; assay type: ADME, tissue-based; settings: in vivo, read-out: Ct
In short: (§3)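 Sub-chronic study in Sprague-Dawley rats: oral glycinate prodrug at 3, 10 and 30 mg/kg once daily for 4 days, vehicle 0.5% Methocel/0.1% Tween 80/99.4% water; parent compound measured in brain on day 4 at 20 h.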

Rattus norvegicus [7] = test: Antiobesity activity in DIO Sprague-Dawley rat assessed as body weight loss at 10 mg/kg, po qd for 4 days; assay type: functional
In short: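 Sprague-Dawley rats dosed orally once daily for 4 days at 3, 10 and 30 mg/kg (vehicle 0.5% Methocel/0.1% Tween 80/99.4% water), n = 8; body weight change from baseline versus vehicle-treated animals, value given for 10 mg/kg.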

[8] = Drug uptake in Sprague-Dawley rat brain assessed as parent compound level at 10 mg/kg, po measured after 8 hrs; assay type: ADME, organism-based; settings: read-out: Drug uptake
In short: (§4)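 Sprague-Dawley rats dosed orally once at 10 mg/kg as parent or glycinate prodrug (prodrug dose adjusted to parent), vehicle 0.5% Methocel/0.1% Tween 80/99.4% water; parent compound measured in brain 8 h post dose, n = 2.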

[9] = Protein binding in Sprague-Dawley rat plasma at 10 mg/kg, po qd for 4 days; assay type: ADME, organism-based; settings: read-out: PPB
[10] = Metabolic stability in human liver microsomes assessed as compound remaining at 3 uM measured after 10 min; assay type: ADME; settings: read-out: Stability
In short: (§5)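 Test compound at 3.0 µM incubated with liver microsomes for 10 minutes; read-out is percent of parent remaining.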

[11] = Metabolic stability in rat liver microsomes assessed as compound remaining at 3 uM measured after 10 min; assay type: ADME; settings: read-out: Stability; in short: as §5
[12] = Lipophilicity, log P of the compound at pH 7 by HPLC analysis; assay type: physicochemical; settings: buffer
In short: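 LogP determined by HPLC at pH 7.0.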

[13] = Plasma concentration in Sprague-Dawley rat at 10 mg/kg, po measured after 8 hrs; assay type: ADME, organism-based; in short: as §1
[14] = AUC in Sprague-Dawley rat at 10 mg/kg, po measured after 8 hrs; assay type: ADME, organism-based; parameters: time < 8 hr, dose 10 mg/kg, route oral; settings: in vivo
[15] = Metabolic stability in mouse liver microsomes assessed as compound remaining at 3 uM measured after 10 min; assay type: ADME; settings: read-out: Stability; in short: as §5
[16] = Drug uptake in Sprague-Dawley rat brain at 10 mg/kg, po measured after 8 hrs; assay type: ADME, organism-based; settings: read-out: Drug uptake; in short: as §4
hERG (KCNH2) = hERG (KCNH2) (Homo sapiens, UniProt Q12809); test: Inhibition of human ERG at 1 uM by patch clamp assay
[17] = Drug level in Sprague-Dawley rat brain assessed as 6-(4-chlorophenyl)-3-(4-((3,3-difluoro-1-hydroxycyclobutyl)methoxy)-3-methoxyphenyl)thieno[3,2-d]pyrimidin-4(3H)-one level measured on day 4 post 20 hrs of last dosage; assay type: ADME, tissue-based; settings: in vivo, read-out: Ct; in short: as §3
[18] = Plasma concentration in Sprague-Dawley rat assessed as 6-(4-chlorophenyl)-3-(4-((3,3-difluoro-1-hydroxycyclobutyl)methoxy)-3-methoxyphenyl)thieno[3,2-d]pyrimidin-4(3H)-one level measured on day 4 post 20 hrs of last dosage; in short: as §2
[19] = Ratio of drug level in brain to plasma in Sprague-Dawley rat at 10 mg/kg, po measured after 8 hrs; assay type: ADME, organism-based; settings: brain and plasma, read-out: BPR; in short: as §1
[20] = Protein binding in rat plasma assessed as unbound fraction; assay type: ADME, cell-free
In short: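 Plasma protein binding reported as % free drug in rat, DIO rat, dog, cynomolgus monkey, rabbit and human plasma.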

Rattus norvegicus [21] = test: Antiobesity activity in DIO Sprague-Dawley rat model assessed as reduction in caloric intake at 10 mg/kg, po qd for 28 days relative to vehicle control; assay type: functional; parameters: scale not given: the % may be the effect or the level left
Rattus norvegicus [22] = test: Antiobesity activity in DIO Sprague-Dawley rat model assessed as reduction in body weight at 10 mg/kg, po qd for 28 days relative to vehicle control; assay type: functional; parameters: scale not given: the % may be the effect or the level left
Rattus norvegicus [23] = test: Toxicity in Sprague-Dawley rat assessed as incidence of biliary lesions at 30 mg/kg, po for 4 days; assay type: organism-based; settings: in vivo, 96 h; in short: as §2

hERG (KCNH2), sequence (Q12809 whole entry): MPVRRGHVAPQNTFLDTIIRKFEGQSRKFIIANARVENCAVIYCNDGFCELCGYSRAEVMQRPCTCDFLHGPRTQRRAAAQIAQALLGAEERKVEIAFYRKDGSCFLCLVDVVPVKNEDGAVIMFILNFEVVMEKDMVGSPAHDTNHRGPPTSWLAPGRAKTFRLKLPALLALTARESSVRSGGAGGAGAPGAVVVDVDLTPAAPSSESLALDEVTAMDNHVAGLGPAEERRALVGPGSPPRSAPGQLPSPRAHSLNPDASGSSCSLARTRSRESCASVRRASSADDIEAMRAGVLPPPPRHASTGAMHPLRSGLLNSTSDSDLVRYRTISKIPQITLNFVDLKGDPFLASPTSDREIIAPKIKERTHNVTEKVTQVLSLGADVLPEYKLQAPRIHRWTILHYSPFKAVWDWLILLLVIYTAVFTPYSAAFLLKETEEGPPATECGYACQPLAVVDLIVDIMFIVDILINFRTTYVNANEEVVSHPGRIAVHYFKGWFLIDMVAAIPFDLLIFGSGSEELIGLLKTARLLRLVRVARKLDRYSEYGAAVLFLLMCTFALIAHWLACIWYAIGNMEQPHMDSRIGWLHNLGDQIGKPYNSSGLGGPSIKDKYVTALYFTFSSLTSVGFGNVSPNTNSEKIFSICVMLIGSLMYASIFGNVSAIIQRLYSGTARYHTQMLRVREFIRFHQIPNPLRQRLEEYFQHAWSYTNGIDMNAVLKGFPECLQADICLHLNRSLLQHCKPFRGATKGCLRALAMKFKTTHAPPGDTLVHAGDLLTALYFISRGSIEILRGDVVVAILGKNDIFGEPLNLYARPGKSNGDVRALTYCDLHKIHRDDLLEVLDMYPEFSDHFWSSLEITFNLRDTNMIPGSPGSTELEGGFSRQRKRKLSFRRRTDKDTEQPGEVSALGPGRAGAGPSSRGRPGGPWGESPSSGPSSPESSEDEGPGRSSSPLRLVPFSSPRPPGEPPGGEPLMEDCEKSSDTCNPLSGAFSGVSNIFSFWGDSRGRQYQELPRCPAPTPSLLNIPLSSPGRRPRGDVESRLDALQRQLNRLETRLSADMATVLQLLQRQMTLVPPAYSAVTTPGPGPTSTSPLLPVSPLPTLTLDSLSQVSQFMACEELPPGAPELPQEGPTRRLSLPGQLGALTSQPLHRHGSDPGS

| Compound | solubility [1] | concentration at 8 h [3] | concentration at 8 h [8] | fraction unbound at 96 h [9] | remaining at 10 min, 3 µM [10] | remaining at 10 min, 3 µM [11] | logP [12] | Ki [2] | further results |
| --- | --- | --- | --- | --- | --- | --- | --- | --- | --- |
| COc1cc(-n2cnc3cc(-c4ccc(Cl)cc4)sc3c2=O)ccc1OCC(C)(C)OP(=O)(O)O | < 1 µg/mL |  |  |  |  |  |  |  |  |
| COc1cc(-n2cnc3cc(-c4ccc(Cl)cc4)sc3c2=O)ccc1OCCN1CCCC1 |  |  |  |  |  |  |  | 2.9 to 3.8 nM |  |
| COc1cc(-n2cnc3cc(-c4ccc(Cl)cc4)sc3c2=O)ccc1OCC1(OC(=O)CN)COC1 |  | 1160 nM | 1130 nM |  |  |  |  |  | AUC [4]: 34.9 µM·h; concentration [5]: 37 nM; concentration [6]: < 3 nM; Activity (Rattus norvegicus [7]): 0% |
| COc1cc(-n2cnc3cc(-c4ccc(Cl)cc4)sc3c2=O)ccc1OC[C@@H](C)O |  |  |  |  |  |  |  | 9.5 nM | inhibition at 1 µM (hERG (KCNH2)): 43.8% |
| COc1cc(-n2cnc3cc(-c4ccc(Cl)cc4)sc3c2=O)ccc1OCC1(OC(=O)CN)CC(F)(F)C1 | < 1 µg/mL | 4500 nM | 11300 nM |  |  |  |  |  | AUC [4]: 38.1 µM·h; concentration [17]: 7960 nM; Activity (Rattus norvegicus [7]): 6.4%; concentration [18]: 12800 nM; Kp at 8 h [19]: 2.5 |
| COc1cc(-n2cnc3cc(-c4ccc(Cl)cc4)sc3c2=O)ccc1OCC(C)(C)O | < 1 µg/mL | 3530 nM | 7800 nM |  | 100% | 98% | 4.5 |  | Fu [20]: 0.8%; remaining at 10 min, 3 µM [15]: 90% |
| Cc1c(C(=O)NN2CCCCC2)nn(-c2ccc(Cl)cc2Cl)c1-c1ccc(Cl)cc1 [RIMONABANT] |  |  |  |  |  |  |  |  | Activity (Rattus norvegicus [21]): 27%; Activity (Rattus norvegicus [22]): 8.5% |

Now from value to compound, other results behind:

| solubility [1] | concentration at 8 h [3] | concentration at 8 h [8] | fraction unbound at 96 h [9] | remaining at 10 min, 3 µM [10] | remaining at 10 min, 3 µM [11] | logP [12] | Compound | Ki [2] | further results |
| --- | --- | --- | --- | --- | --- | --- | --- | --- | --- |
| < 1 µg/mL |  |  | < 0.02 | 73% | 14% | 4.7 | COc1cc(-n2cnc3cc(-c4ccc(Cl)cc4)sc3c2=O)ccc1OCC1(O)CCCC1 | 11.9 nM |  |
| < 1 µg/mL |  |  | < 0.02 | 87% | 27% | 4.2 | COc1cc(-n2cnc3cc(-c4ccc(Cl)cc4)sc3c2=O)ccc1OCC1(O)CCOCC1 | 11.2 nM | concentration at 8 h [13]: 29 nM; AUC at 8 h [14]: 0.4 µM·h; remaining at 10 min, 3 µM [15]: 98%; concentration at 8 h [16]: < 3 nM |
| < 1 µg/mL |  |  | < 0.02 | 94% | 61% | 4.1 | COc1cc(-n2cnc3cc(-c4ccc(Cl)cc4)sc3c2=O)ccc1OCC1(O)CC1 | 17.5 nM | remaining at 10 min, 3 µM [15]: 99% |
|  | 113 nM | < 3 nM |  |  |  |  | COc1cc(-n2cnc3cc(-c4ccc(Cl)cc4)sc3c2=O)ccc1OCC1(OC(=O)CN)CC1 |  | AUC [4]: 5.9 µM·h |
| < 1 µg/mL |  |  | < 0.02 | 100% | 47% | 3.8 | COc1cc(-n2cnc3cc(-c4ccc(Cl)cc4)sc3c2=O)ccc1OCC1(O)COC1 | 8.7 nM | Activity (Rattus norvegicus [23]): 40%; remaining at 10 min, 3 µM [15]: 100% |
| < 1 µg/mL |  |  | < 0.02 |  | 24% | 4.7 | COc1cc(-n2cnc3cc(-c4ccc(Cl)cc4)sc3c2=O)ccc1OCC1(O)CCC1 | 9.8 nM | concentration at 8 h [13]: 6 nM; AUC at 8 h [14]: 0.2 µM·h; concentration at 8 h [16]: < 3 nM |
| < 1 µg/mL | 15 nM | < 3 nM |  |  |  |  | COc1cc(-n2cnc3cc(-c4ccc(Cl)cc4)sc3c2=O)ccc1OCC1(OC(=O)CN)CCC1 |  | AUC [4]: 1.3 µM·h |
